From ChEMBL document CHEMBL5244270, “Selective Inhibitors of G2019S-LRRK2 Kinase Activity” (J Med Chem, 2020)

What was measured:
[1] = biological target: T1, Leucine-rich repeat serine/threonine-protein kinase 2 (Homo sapiens, UniProt Q5S007); assay: Inhibition of N-terminal GST-fused human wild type LRRK2 using fluorescein-labeled LRRKtide as substrate preincubated for 15 mins followed by substrate addition and measured after 1 hr by TR-FRET assay
How it was run: (§1)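 Purified truncated LRRK2, WT or G2019S, at 2 nM nominal was preincubated with inhibitor for 15 min. LRRKtide (0.4 μM) and ATP (25 μM) were then added for 1 h. The reaction was stopped with 10 mM EDTA plus 2 nM Tb-anti-pLRRKtide antibody, and TR-FRET was read. IC50 is the geometric mean of at least two independent experiments.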

[2] = biological target: T2, Leucine-rich repeat serine/threonine-protein kinase 2 (Homo sapiens, UniProt Q5S007, G2019S); assay: Inhibition of N-terminal GST-fused human LRRK2 G2019S mutant using fluorescein-labeled LRRKtide as substrate preincubated for 15 mins followed by substrate addition and measured after 1 hr by TR-FRET assay; how it was run: as §1
T2 sequence (Q5S007 whole entry G2019S, the tested form may be a part): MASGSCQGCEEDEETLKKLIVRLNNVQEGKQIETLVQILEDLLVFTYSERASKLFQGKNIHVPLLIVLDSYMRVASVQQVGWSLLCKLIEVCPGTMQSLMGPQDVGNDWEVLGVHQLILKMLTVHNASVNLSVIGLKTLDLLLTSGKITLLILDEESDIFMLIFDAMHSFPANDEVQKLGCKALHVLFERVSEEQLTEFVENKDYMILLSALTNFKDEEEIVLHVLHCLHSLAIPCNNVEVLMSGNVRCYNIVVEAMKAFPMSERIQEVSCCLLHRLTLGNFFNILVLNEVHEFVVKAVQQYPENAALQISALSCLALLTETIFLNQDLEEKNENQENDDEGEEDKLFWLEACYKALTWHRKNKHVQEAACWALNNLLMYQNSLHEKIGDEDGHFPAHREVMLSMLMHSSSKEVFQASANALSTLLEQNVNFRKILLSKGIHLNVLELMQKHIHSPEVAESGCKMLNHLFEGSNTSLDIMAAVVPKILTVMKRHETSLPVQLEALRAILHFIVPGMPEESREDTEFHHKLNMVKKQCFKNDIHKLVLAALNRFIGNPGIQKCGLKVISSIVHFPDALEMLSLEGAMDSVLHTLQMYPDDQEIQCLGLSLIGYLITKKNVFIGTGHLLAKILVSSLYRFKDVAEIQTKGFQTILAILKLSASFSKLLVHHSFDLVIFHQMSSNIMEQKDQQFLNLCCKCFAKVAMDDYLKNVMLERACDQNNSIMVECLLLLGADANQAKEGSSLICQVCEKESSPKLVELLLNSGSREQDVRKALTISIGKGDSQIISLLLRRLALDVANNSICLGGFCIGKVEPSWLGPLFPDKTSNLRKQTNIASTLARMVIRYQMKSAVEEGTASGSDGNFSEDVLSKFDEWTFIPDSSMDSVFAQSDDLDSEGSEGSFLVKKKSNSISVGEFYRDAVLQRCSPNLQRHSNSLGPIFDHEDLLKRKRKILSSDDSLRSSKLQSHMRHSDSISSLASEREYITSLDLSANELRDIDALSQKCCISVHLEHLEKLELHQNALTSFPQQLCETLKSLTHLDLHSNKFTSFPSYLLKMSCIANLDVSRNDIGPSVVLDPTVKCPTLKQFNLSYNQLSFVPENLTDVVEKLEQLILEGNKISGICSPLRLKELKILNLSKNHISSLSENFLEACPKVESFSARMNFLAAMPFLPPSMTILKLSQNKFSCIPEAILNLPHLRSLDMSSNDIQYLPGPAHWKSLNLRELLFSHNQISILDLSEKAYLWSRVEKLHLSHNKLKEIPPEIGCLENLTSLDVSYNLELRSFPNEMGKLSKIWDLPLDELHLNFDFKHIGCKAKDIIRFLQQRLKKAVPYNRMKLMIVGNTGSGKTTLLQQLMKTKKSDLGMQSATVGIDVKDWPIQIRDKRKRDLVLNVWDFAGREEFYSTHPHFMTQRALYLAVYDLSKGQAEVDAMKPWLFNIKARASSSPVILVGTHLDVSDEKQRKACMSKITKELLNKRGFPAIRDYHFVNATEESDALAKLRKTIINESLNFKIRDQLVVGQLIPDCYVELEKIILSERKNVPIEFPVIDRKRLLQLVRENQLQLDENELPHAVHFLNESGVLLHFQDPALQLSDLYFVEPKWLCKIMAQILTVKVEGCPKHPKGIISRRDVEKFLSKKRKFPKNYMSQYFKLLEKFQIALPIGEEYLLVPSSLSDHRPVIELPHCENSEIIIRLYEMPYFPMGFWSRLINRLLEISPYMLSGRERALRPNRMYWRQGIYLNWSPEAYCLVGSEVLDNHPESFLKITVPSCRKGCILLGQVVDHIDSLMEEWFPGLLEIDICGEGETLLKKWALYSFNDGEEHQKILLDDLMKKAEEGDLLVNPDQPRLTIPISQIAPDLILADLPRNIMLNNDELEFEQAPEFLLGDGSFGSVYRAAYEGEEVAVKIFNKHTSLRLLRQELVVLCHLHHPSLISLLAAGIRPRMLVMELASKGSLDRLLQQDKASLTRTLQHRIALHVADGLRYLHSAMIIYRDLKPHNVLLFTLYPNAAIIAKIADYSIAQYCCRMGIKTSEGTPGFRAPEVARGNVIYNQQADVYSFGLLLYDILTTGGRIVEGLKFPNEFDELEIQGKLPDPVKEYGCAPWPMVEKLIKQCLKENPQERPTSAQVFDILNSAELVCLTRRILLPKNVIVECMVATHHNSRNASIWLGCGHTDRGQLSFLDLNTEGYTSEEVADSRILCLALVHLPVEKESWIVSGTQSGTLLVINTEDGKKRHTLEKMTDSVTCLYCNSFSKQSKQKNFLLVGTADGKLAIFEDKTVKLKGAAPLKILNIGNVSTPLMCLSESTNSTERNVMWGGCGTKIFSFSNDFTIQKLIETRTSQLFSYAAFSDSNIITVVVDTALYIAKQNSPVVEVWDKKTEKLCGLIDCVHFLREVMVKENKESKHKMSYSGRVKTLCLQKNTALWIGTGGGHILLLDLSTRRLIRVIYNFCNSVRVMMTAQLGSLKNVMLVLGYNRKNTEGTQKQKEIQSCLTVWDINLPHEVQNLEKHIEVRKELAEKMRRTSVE

Homo sapiens [3] = organism: Homo sapiens; assay: Selectivity ratio of IC50 for inhibition of N-terminal GST-fused human wild type LRRK2 to IC50 for inhibition of N-terminal GST-fused human […] mutant; how it was run: as §1
[4] = biological target: T1, Leucine-rich repeat serine/threonine-protein kinase 2; assay: Inhibition of human wild type LRRK2 expressed in HEK293 cells assessed as reduction in pSer935 phosphorylation incubated for 2 hrs by HTRF analysis; assay type: cell-based
How it was run: (§2)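 Stably transfected HEK293 cells expressing human WT or G2019S LRRK2 were seeded at 5K/well in DMEM with 1% serum on poly-D-lysine plates. Inhibitor in DMSO was added for 2 h at 37 °C. pS935 was detected by an HTRF kit. IC50 is the geometric mean of at least two independent experiments.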

[5] = biological target: T2, Leucine-rich repeat serine/threonine-protein kinase 2; assay: Inhibition of human LRRK2 G2019S mutant expressed in HEK293 cells assessed as reduction in pSer935 phosphorylation incubated for 2 hrs by HTRF analysis; assay type: cell-based; how it was run: as §2
Homo sapiens [6] = organism: Homo sapiens; assay: Selectivity ratio of IC50 for inhibition of human wild type LRRK2 expressed in HEK293 cells to IC50 for inhibition of human LRRK2 G2019S mutant expressed in HEK293; assay type: cell-based
How it was run: (§3)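 HEK293 cells stably expressing WT or G2019S LRRK2 (100 000/well, EMEM with 1% FBS) were dosed about 24 h after plating, for 2 h. They were lysed in 1% SDS Tris buffer with protease and phosphatase inhibitors, and lysates were heated at 65 °C for 10 min. pThr73-Rab10, total Rab10, pS935 and total LRRK2 were quantified by immunoblot. IC50 is the geometric mean of at least two independent experiments.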

[7] = biological target: T1, Leucine-rich repeat serine/threonine-protein kinase 2; assay: Inhibition of human wild type LRRK2 expressed in HEK293 cells assessed as reduction in pS1292 phosphorylation incubated for 2 hrs by MSD analysis; assay type: cell-based
How it was run: (§4)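 HEK293 cells stably expressing WT or G2019S LRRK2 (30−50K/well, DMEM with 1% serum) were treated for 2 h at 37 °C and lysed with phosphatase inhibitors. LRRK2 was captured on anti-LRRK2-coated MSD plates overnight at 4 °C. Detection used rabbit anti-pS1292 (1:400) and Sulfo-Tag anti-rabbit, with an electrochemiluminescence read-out. IC50 is the geometric mean of at least two independent experiments.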

[8] = biological target: T2, Leucine-rich repeat serine/threonine-protein kinase 2; assay: Inhibition of human LRRK2 G2019S mutant expressed in HEK293 cells assessed as reduction in pS1292 phosphorylation incubated for 2 hrs by MSD analysis; assay type: cell-based; how it was run: as §4
Homo sapiens [9] = organism: Homo sapiens; assay: Selectivity ratio of IC50 for inhibition of human wild type LRRK2 expressed in HEK293 cells assessed as reduction in pS1292 phosphorylation to IC50 for inhibition of human LRRK2 G2019S mutant expressed in HEK293 cells assessed as reduction in pS1292 phosphorylation; assay type: cell-based; how it was run: as §4
[10] = biological target: T1, Leucine-rich repeat serine/threonine-protein kinase 2; assay: Inhibition of human wild type LRRK2 expressed in HEK293 cells assessed as reduction in pSer935 phosphorylation incubated for 2 hrs by immunoblotting analysis; assay type: cell-based; how it was run: as §3
[11] = biological target: T2, Leucine-rich repeat serine/threonine-protein kinase 2; assay: Inhibition of human LRRK2 G2019S mutant expressed in HEK293 cells assessed as reduction in pSer935 phosphorylation incubated for 2 hrs by immunoblotting analysis; assay type: cell-based; how it was run: as §3
Homo sapiens [12] = organism: Homo sapiens; assay: Selectivity ratio of IC50 for inhibition of human wild type LRRK2 expressed in HEK293 cells assessed as reduction in pSer935 phosphorylation to IC50 for inhibition of human LRRK2 G2019S mutant expressed in HEK293 cells assessed as reduction in pSer935 phosphorylation; assay type: cell-based; how it was run: as §2
[13] = biological target: T1, Leucine-rich repeat serine/threonine-protein kinase 2; assay: Inhibition human wild type LRRK2 expressed in human HEK293 assessed as Rab10 substrate phosphorylation at Threonine 73 residue incubated for 2 hrs by immunoblotting analysis; assay type: cell-based; how it was run: as §3
[14] = biological target: T2, Leucine-rich repeat serine/threonine-protein kinase 2; assay: Inhibition human LRRK2 G2019S mutant expressed in human HEK293 assessed as Rab10 substrate phosphorylation at Threonine 73 residue incubated for 2 hrs by immunoblotting analysis; assay type: cell-based; how it was run: as §3
Homo sapiens [15] = organism: Homo sapiens; assay: Selectivity ratio of IC50 for inhibition human wild type LRRK2 expressed in human HEK293 assessed as Rab10 substrate phosphorylation at Threonine 73 residue to IC50 for inhibition of human LRRK2 G2019S mutant expressed in human HEK293 assessed as Rab10 substrate phosphorylation at Threonine 73 residue; how it was run: as §3

T1 sequence (Q5S007 whole entry, the tested form may be a part): as the sequence (Q5S007 whole entry G2019S, the tested form may be a part) above, with S2019G counted along it

IC50 [1]	IC50 [2]	Ratio IC50 (Homo sapiens [3])	Compound	also measured
0.53 nM	< 0.2 nM	> 2.6	CC1=C(C(=O)Nc2ccc3[nH]nc(-c4nc5ccccc5[nH]4)c3c2)Cn2nnnc2N1C	IC50 [4]: 3300 nM; IC50 [5]: 21 nM; Ratio IC50 (Homo sapiens [6]): 157; IC50 [7]: 242 nM; IC50 [8]: 21 nM; Ratio IC50 (Homo sapiens [9]): 12
121 nM	10 nM	12	CC1=C(C(=O)Nc2ccc3[nH]nc(C)c3c2)Cn2nnnc2N1C	
> 10000 nM	6370 nM	> 1.6	CC1=C(C(=O)Nc2ccc3c(c2)CC(=O)N3)Cn2nnnc2N1C	
865 nM	58 nM	15	CCN1C(C)=C(C(=O)Nc2ccc3[nH]ncc3c2)Cn2nnnc21	
0.88 nM	0.4 nM	2.2	CC1=C(C(=O)Nc2ccc3[nH]nc(-c4cc(N5CCOCC5)ncn4)c3c2)Cn2nnnc2N1C	
1220 nM	51 nM	24	CC1=C(C(=O)Nc2ccc3[nH]nc(C)c3c2)[C@H](C)n2nnnc2N1C	
< 0.2 nM	< 0.2 nM		CC1=C(C(=O)Nc2ccc3[nH]nc(-c4ccncc4)c3c2)[C@@H](C)n2nnnc2N1C	IC50 [4]: 1140 nM; IC50 [5]: 14.7 nM; Ratio IC50 (Homo sapiens [6]): 78; IC50 [7]: 272 nM; IC50 [8]: 12.1 nM; Ratio IC50 (Homo sapiens [9]): 22
0.7 nM	< 0.2 nM	> 3.5	CC1=C(C(=O)Nc2ccc3[nH]nc(-c4ccc(S(N)(=O)=O)cc4)c3c2)Cn2nnnc2N1C	
1300 nM	12 nM	108	CC1=C(C(=O)Nc2ccc3[nH]ncc3c2)C(C)(C)n2nnnc2N1C	
534 nM	244 nM	2.2	CCC1=C(C(=O)Nc2ccc3[nH]ncc3c2)Cn2nnnc2N1C	
125 nM	6 nM	21	CC1=C(C(=O)Nc2ccc3[nH]nc(C(N)=O)c3c2)Cn2nnnc2N1C	
> 10000 nM	1190 nM	> 8.4	CCCC(=O)Nc1n[nH]c2ccc(NC(=O)C3=C(C)N(C)c4nnnn4C3)cc12	
1 nM	< 0.2 nM	> 5	CC1=C(C(=O)Nc2ccc3[nH]nc(-c4ccnc(N5CCOCC5)c4)c3c2)[C@H](C)n2nnnc2N1C	
> 8600 nM	240 nM	> 36	CC1=C(C(=O)Nc2ccc3[nH]c(=O)[nH]c3c2)Cn2nnnc2N1C	
2840 nM	55 nM	52	CC1=C(C(=O)Nc2ccc3c(c2)C(=O)NC3=O)[C@@H](C)n2nnnc2N1C	

More lines, now with the values behind:

Compound	IC50 [1]	IC50 [2]	Ratio IC50 (Homo sapiens [3])	also measured
CC1=C(C(=O)Nc2ccc3[nH]cnc3c2)Cn2nnnc2N1C	> 10000 nM	> 10000 nM		
CC1=C(C(=O)Nc2ccc3[nH]ncc3c2)Cn2nnnc2N1CCN1CCOCC1	6130 nM	4650 nM	1.3	
CC(=O)N1C(C)=C(C(=O)Nc2ccc3[nH]ncc3c2)Cn2nnnc21	2540 nM	513 nM	5	
CC1=C(C(=O)Nc2ccc3[nH]nc(C)c3c2)[C@@H](C)n2nnnc2N1C	20 nM	0.82 nM	24	IC50 [4]: 5220 nM; IC50 [5]: 46.1 nM; Ratio IC50 (Homo sapiens [6]): 113; IC50 [10]: 8740 nM; IC50 [11]: 106 nM; Ratio IC50 (Homo sapiens [12]): 82; IC50 [7]: 380 nM; IC50 [8]: 19 nM; Ratio IC50 (Homo sapiens [9]): 20; IC50 [13]: 9740 nM; IC50 [14]: 137 nM; Ratio IC50 (Homo sapiens [15]): 71
CC1=C(C(=O)Nc2ccc3c(c2)[nH]c(=O)n3C)[C@@H](C)n2nnnc2N1C	> 10000 nM	> 10000 nM		
CN1C=C(C(=O)Nc2ccc3[nH]ncc3c2)Cn2nnnc21	> 10000 nM	> 10000 nM		
CC1=C(C(=O)Nc2ccc3[nH]ncc3c2)Cn2nnnc2N1c1ccccc1	5.7 nM	2.6 nM	2.2	
CC1=C(C(=O)Nc2ccc3[nH]nc(-c4ccncc4)c3c2)Cn2nnnc2N1C	9 nM	0.44 nM	20	
CC1=C(C(=O)Nc2ccc3[nH]cc(C)c3c2)Cn2nnnc2N1C	> 10000 nM	> 10000 nM		
CC1=C(C(=O)Nc2ccc3[nH]nc(-c4ccnc(N5CCOCC5)c4)c3c2)Cn2nnnc2N1C	< 0.2 nM	< 0.2 nM		IC50 [4]: 377 nM; IC50 [5]: 8.3 nM; Ratio IC50 (Homo sapiens [6]): 45; IC50 [7]: 74.4 nM; IC50 [8]: 9.2 nM; Ratio IC50 (Homo sapiens [9]): 8
CC1=C(C(=O)Nc2ccc3[nH]nc(C)c3c2)C(C)(C)n2nnnc2N1C	152 nM	0.8 nM	190	
CC1=C(C(=O)N(C)c2ccc3[nH]ncc3c2)Cn2nnnc2N1C		> 10000 nM		
CC1=C(C(=S)Nc2ccc3[nH]ncc3c2)Cn2nnnc2N1C		15.3 nM	15	
CC1=C(C(=O)Nc2ccc3[nH]ncc3c2)[C@@H](C)n2nnnc2N1C	71 nM	1.64 nM	43	IC50 [4]: > 10000 nM; IC50 [5]: 189 nM; Ratio IC50 (Homo sapiens [6]): > 53; IC50 [7]: 2180 nM; IC50 [8]: 104 nM; Ratio IC50 (Homo sapiens [9]): 21
CC1=C(C(=O)Nc2ccc3cnc(C)n3c2)Cn2nnnc2N1C	> 10000 nM	3120 nM	> 3.2	
CC1=C(C(=O)Nc2ccc3[nH]nc(NC(=O)c4ccccc4)c3c2)Cn2nnnc2N1C	108 nM	3 nM	35	
CC1=C(C(=O)Nc2ccc3[nH]ncc3c2)Cn2nnnc2N1C	509 nM	32 nM	16	
CC1=C(C(=O)Nc2ccc3c(N)nccc3c2)[C@@H](C)n2nnnc2N1C	581 nM	12 nM	48	
CC1=C(C(=O)Nc2ccc3[nH]ncc3c2)Cn2nnnc2N1C(=O)N(C)C	888 nM	53 nM	17	
CC1=C(C(=O)Nc2ccc3c(c2)CNC3=O)[C@@H](C)n2nnnc2N1C	1700 nM	32 nM	53	
CC1=C(C(=O)Nc2ccc3[nH]nc(Br)c3c2)Cn2nnnc2N1C	96 nM	2.4 nM	40	
CC1=C(C(=O)Nc2ccn3cnc(C)c3c2)Cn2nnnc2N1C	> 10000 nM	1350 nM	> 7.4	
CC1=C(C(=O)Nc2ccc3[nH]ncc3c2)[C@H](C)n2nnnc2N1C	302 nM	94 nM	3.2	
CC1=C(C(=O)Nc2ccc3[nH]nc(-c4ccnc(N5CCOCC5)c4)c3c2)[C@@H](C)n2nnnc2N1C	< 0.2 nM	< 0.2 nM		IC50 [4]: 65 nM; IC50 [5]: 2.4 nM; Ratio IC50 (Homo sapiens [6]): 27; IC50 [7]: 20.9 nM; IC50 [8]: 1.2 nM; Ratio IC50 (Homo sapiens [9]): 18
CC1=C(C(=O)Nc2ccc3[nH]c(=O)n(C)c3c2)[C@@H](C)n2nnnc2N1C	2870 nM	58 nM	49.7	
